From ChEMBL document CHEMBL5724801, “EUbOPEN Chemogenomics Library - Multiplex” (2024)
Values joined by “and” are separate entries in the source; they are usually repeats but may differ in a detail not shown here. Equal values may be shown once.

System: Fibroblast
Test: Multiplex assay against human fibroblast
Assay type: toxicity, cell-based
Outline: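 Tubulin, mitochondrial-mass and membrane-permeability phenotypes are per cents of healthy-nucleus cells. Cells were gated by CellPathfinder machine learning into Hoechst high-intensity objects or normal cells, normal cells into healthy, pyknosed or fragmented nuclei, and pyknosed cells into mitotic or apoptotic. Before that, live cells stained at seeding with Hoechst33342, BioTracker Green Microtubule Cytoskeleton Dye, MitoTracker Red and Annexin V Alexa Fluor 680 were imaged on a CQ1 microscope at 37°C and 5% CO2 after compound addition.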

[1] = 12 h, 1 µM, compound concentration 1 uM
[2] = 12 h, 10 µM, compound concentration 10 uM
[3] = 24 h, 1 µM, compound concentration 1 uM
[4] = 24 h, 10 µM, compound concentration 10 uM
[5] = 48 h, 1 µM, compound concentration 1 uM
[6] = 48 h, 10 µM, compound concentration 10 uM

Cc1cccc(NC(=O)CN2CCC(c3ccccn3)CC2)c1.Cl.Cl
Population Apoptotic (%) [1]: 47% and 33% | Population Fragmented Nuclei (%) [1]: 16% and 25% | Population Healthy Nuclei (%) [1]: 70% and 55% | Population Hoechst High Intensity Objects (%) [1]: 4% and 6% | Population Membrane Permeable-Phenotype (%) [1]: 0% and 2% | Population Mitochondria Different-Phenotype (%) [1]: 6% and 5% | Population Mitotic Cells (%) [1]: 52% and 66% | Population Normal (%) [1]: 95% and 93% | Population Pyknosed Nuclei (%) [1]: 12% and 19% | Population Tubulin-Different-Phenotype (%) [1]: 34% and 35% | Total Cell Count [1]: 140 and 232 | Population Apoptotic (%) [2]: 59% and 34% | Population Healthy Nuclei (%) [2]: 78% and 30% | Population Hoechst High Intensity Objects (%) [2]: 10% and 2% | Population Membrane Permeable-Phenotype (%) [2]: 1% and 6% | Population Mitochondria Different-Phenotype (%) [2]: 7% and 10% | Population Mitotic Cells (%) [2]: 40% and 65% | Population Normal (%) [2]: 89% and 98% | Population Pyknosed Nuclei (%) [2]: 13% and 23% | Population Tubulin-Different-Phenotype (%) [2]: 36% and 56% | Total Cell Count [2]: 229 and 100 | Population Apoptotic (%) [3]: 50% and 40% | Population Fragmented Nuclei (%) [3]: 18% and 26% | Population Healthy Nuclei (%) [3]: 70% and 53% | Population Hoechst High Intensity Objects (%) [3]: 2% and 4% | Population Membrane Permeable-Phenotype (%) [3]: 0% and 4% | Population Mitochondria Different-Phenotype (%) [3]: 8% and 6% | Population Mitotic Cells (%) [3]: 50% and 59% | Population Normal (%) [3]: 97% and 95% | Population Pyknosed Nuclei (%) [3]: 10% and 19% | Population Tubulin-Different-Phenotype (%) [3]: 25% and 30% | Total Cell Count [3]: 134 and 239 | Population Apoptotic (%) [4]: 64% and 42% | Population Healthy Nuclei (%) [4]: 81% and 34% | Population Hoechst High Intensity Objects (%) [4]: 7% and 0% | Population Membrane Permeable-Phenotype (%) [4]: 0% and 11% | Population Mitochondria Different-Phenotype (%) [4]: 11% | Population Mitotic Cells (%) [4]: 35% and 57% | Population Normal (%) [4]: 92% and 100% | Population Tubulin-Different-Phenotype (%) [4]: 38% and 50% | Total Cell Count [4]: 217 and 105 | Population Apoptotic (%) [5]: 80% and 60% | Population Fragmented Nuclei (%) [5]: 25% and 31% | Population Healthy Nuclei (%) [5]: 63% and 55% | Population Hoechst High Intensity Objects (%) [5]: 3% | Population Membrane Permeable-Phenotype (%) [5]: 1% and 4% | Population Mitochondria Different-Phenotype (%) [5]: 3% | Population Mitotic Cells (%) [5]: 20% and 39% | Population Normal (%) [5]: 96% | Population Pyknosed Nuclei (%) [5]: 11% and 12% | Population Tubulin-Different-Phenotype (%) [5]: 28% and 35% | Total Cell Count [5]: 138 and 229 | Population Apoptotic (%) [6]: 76% and 28% | Population Healthy Nuclei (%) [6]: 75% and 39% | Population Hoechst High Intensity Objects (%) [6]: 7% and 1% | Population Membrane Permeable-Phenotype (%) [6]: 2% | Population Normal (%) [6]: 92% and 98% | Population Pyknosed Nuclei (%) [6]: 7% and 6% | Population Tubulin-Different-Phenotype (%) [6]: 44% and 61% | Total Cell Count [6]: 238 and 109

COC(c1ccccc1)(c1ccccc1)[C@H](Oc1nc(C)cc(C)n1)C(=O)O [AMBRISENTAN]
Population Apoptotic (%) [1]: 68% and 30% | Population Fragmented Nuclei (%) [1]: 13% and 18% | Population Healthy Nuclei (%) [1]: 66% and 56% | Population Hoechst High Intensity Objects (%) [1]: 1% and 4% | Population Membrane Permeable-Phenotype (%) [1]: 0% and 1% | Population Mitochondria Different-Phenotype (%) [1]: 4% and 6% | Population Mitotic Cells (%) [1]: 31% and 69% | Population Normal (%) [1]: 98% and 95% | Population Pyknosed Nuclei (%) [1]: 19% and 25% | Population Tubulin-Different-Phenotype (%) [1]: 29% and 37% | Total Cell Count [1]: 97 and 163 | Population Apoptotic (%) [2]: 56% and 33% | Population Healthy Nuclei (%) [2]: 70% and 25% | Population Hoechst High Intensity Objects (%) [2]: 5% and 4% | Population Membrane Permeable-Phenotype (%) [2]: 0% and 5% | Population Mitochondria Different-Phenotype (%) [2]: 11% and 0% | Population Mitotic Cells (%) [2]: 43% and 66% | Population Normal (%) [2]: 94% and 95% | Population Pyknosed Nuclei (%) [2]: 21% and 34% | Population Tubulin-Different-Phenotype (%) [2]: 25% and 35% | Total Cell Count [2]: 145 and 82 | Population Apoptotic (%) [3]: 62% and 34% | Population Fragmented Nuclei (%) [3]: 15% and 14% | Population Healthy Nuclei (%) [3]: 67% and 62% | Population Hoechst High Intensity Objects (%) [3]: 2% and 5% | Population Membrane Permeable-Phenotype (%) [3]: 0% and 3% | Population Mitochondria Different-Phenotype (%) [3]: 4% and 3% | Population Mitotic Cells (%) [3]: 37% and 65% | Population Normal (%) [3]: 97% and 94% | Population Pyknosed Nuclei (%) [3]: 17% and 23% | Population Tubulin-Different-Phenotype (%) [3]: 38% | Total Cell Count [3]: 95 and 158 | Population Apoptotic (%) [4]: 69% and 27% | Population Healthy Nuclei (%) [4]: 68% and 27% | Population Hoechst High Intensity Objects (%) [4]: 7% and 5% | Population Membrane Permeable-Phenotype (%) [4]: 0% and 5% | Population Mitochondria Different-Phenotype (%) [4]: 11% and 10% | Population Mitotic Cells (%) [4]: 30% and 72% | Population Normal (%) [4]: 92% and 94% | Population Pyknosed Nuclei (%) [4]: 18% and 26% | Population Tubulin-Different-Phenotype (%) [4]: 29% and 36% | Total Cell Count [4]: 149 and 73 | Population Apoptotic (%) [5]: 60% and 61% | Population Fragmented Nuclei (%) [5]: 19% and 24% | Population Healthy Nuclei (%) [5]: 64% and 54% | Population Hoechst High Intensity Objects (%) [5]: 4% and 0% | Population Membrane Permeable-Phenotype (%) [5]: 1% and 4% | Population Mitochondria Different-Phenotype (%) [5]: 5% and 10% | Population Mitotic Cells (%) [5]: 40% and 38% | Population Normal (%) [5]: 95% and 99% | Population Pyknosed Nuclei (%) [5]: 16% and 20% | Population Tubulin-Different-Phenotype (%) [5]: 28% and 42% | Total Cell Count [5]: 93 and 154 | Population Apoptotic (%) [6]: 61% and 71% | Population Healthy Nuclei (%) [6]: 71% and 31% | Population Hoechst High Intensity Objects (%) [6]: 7% and 3% | Population Membrane Permeable-Phenotype (%) [6]: 1% and 0% | Population Mitochondria Different-Phenotype (%) [6]: 10% and 0% | Population Mitotic Cells (%) [6]: 38% and 28% | Population Normal (%) [6]: 92% and 96% | Population Pyknosed Nuclei (%) [6]: 13% and 18% | Population Tubulin-Different-Phenotype (%) [6]: 34% and 62% | Total Cell Count [6]: 145 and 79

CC(N)C1CCC(C(=O)Nc2ccncc2)CC1 (stereo not drawn)
Population Fragmented Nuclei (%) [1]: 12.67% and 4.31% | Population Healthy Nuclei (%) [1]: 64.25% and 88.36% | Population Hoechst High Intensity Objects (%) [1]: 0% | Population Membrane Permeable-Phenotype (%) [1]: 2.82% and 2.93% | Population Mitochondria Different-Phenotype (%) [1]: 7.75% and 8.29% | Population Mitotic Cells (%) [1]: 94.12% and 82.35% | Population Normal (%) [1]: 100% | Population Tubulin-Different-Phenotype (%) [1]: 11.27% and 12.2% | Total Cell Count [1]: 221 and 232 | Population Apoptotic (%) [2]: 19.3% and 38.89% | Population Fragmented Nuclei (%) [2]: 9.18% and 4.02% | Population Healthy Nuclei (%) [2]: 63.29% and 85.63% | Population Hoechst High Intensity Objects (%) [2]: 0% | Population Membrane Permeable-Phenotype (%) [2]: 3.05% and 0% | Population Mitochondria Different-Phenotype (%) [2]: 10.69% and 10.07% | Population Mitotic Cells (%) [2]: 80.7% and 61.11% | Population Normal (%) [2]: 100% | Population Pyknosed Nuclei (%) [2]: 27.54% and 10.34% | Population Tubulin-Different-Phenotype (%) [2]: 10.69% and 8.05% | Total Cell Count [2]: 207 and 174 | Population Apoptotic (%) [3]: 11.11% and 33.33% | Population Fragmented Nuclei (%) [3]: 6.64% and 2.82% | Population Healthy Nuclei (%) [3]: 78.42% and 89.92% | Population Hoechst High Intensity Objects (%) [3]: 0% | Population Membrane Permeable-Phenotype (%) [3]: 4.23% and 2.69% | Population Mitochondria Different-Phenotype (%) [3]: 0.53% and 5.83% | Population Mitotic Cells (%) [3]: 88.89% and 66.67% | Population Normal (%) [3]: 100% | Population Pyknosed Nuclei (%) [3]: 14.94% and 7.26% | Population Tubulin-Different-Phenotype (%) [3]: 7.41% and 11.66% | Total Cell Count [3]: 241 and 248 | Population Apoptotic (%) [4]: 18.18% and 44.44% | Population Fragmented Nuclei (%) [4]: 6.51% and 6.08% | Population Healthy Nuclei (%) [4]: 78.14% and 88.95% | Population Hoechst High Intensity Objects (%) [4]: 0% | Population Membrane Permeable-Phenotype (%) [4]: 2.38% and 0% | Population Mitochondria Different-Phenotype (%) [4]: 4.76% and 8.07% | Population Mitotic Cells (%) [4]: 81.82% and 55.56% | Population Normal (%) [4]: 100% | Population Tubulin-Different-Phenotype (%) [4]: 13.69% and 11.8% | Total Cell Count [4]: 215 and 181 | Population Apoptotic (%) [5]: 30.77% and 83.33% | Population Fragmented Nuclei (%) [5]: 11.15% and 6.02% | Population Healthy Nuclei (%) [5]: 83.85% and 91.57% | Population Hoechst High Intensity Objects (%) [5]: 0% | Population Membrane Permeable-Phenotype (%) [5]: 0.92% and 3.07% | Population Normal (%) [5]: 100% | Population Pyknosed Nuclei (%) [5]: 5% and 2.41% | Population Tubulin-Different-Phenotype (%) [5]: 3.21% and 10.09% | Total Cell Count [5]: 260 and 249 | Population Apoptotic (%) [6]: 50% and 33.33% | Population Fragmented Nuclei (%) [6]: 10.31% and 6.56% | Population Healthy Nuclei (%) [6]: 86.64% and 90.16% | Population Hoechst High Intensity Objects (%) [6]: 0% | Population Membrane Permeable-Phenotype (%) [6]: 0.44% and 0.61% | Population Mitotic Cells (%) [6]: 50% and 66.67% | Population Normal (%) [6]: 100% | Population Pyknosed Nuclei (%) [6]: 3.05% and 3.28% | Population Tubulin-Different-Phenotype (%) [6]: 3.08% and 11.52% | Total Cell Count [6]: 262 and 183
